Measurements reported in PMC2077835 (Drug metabolism and disposition: the biological fate of …, 2006).
Values belong to the compound of their own block, whether it stands above or below them.

Columns and labels:
CYP2J2 [1] = target: T1, CYP2J2 (Homo sapiens, UniProt P51589); assay: Chemical inhibition of M1 formation by recombinant CYP2J2; type: biochemical
T1 sequence (P51589 1-502): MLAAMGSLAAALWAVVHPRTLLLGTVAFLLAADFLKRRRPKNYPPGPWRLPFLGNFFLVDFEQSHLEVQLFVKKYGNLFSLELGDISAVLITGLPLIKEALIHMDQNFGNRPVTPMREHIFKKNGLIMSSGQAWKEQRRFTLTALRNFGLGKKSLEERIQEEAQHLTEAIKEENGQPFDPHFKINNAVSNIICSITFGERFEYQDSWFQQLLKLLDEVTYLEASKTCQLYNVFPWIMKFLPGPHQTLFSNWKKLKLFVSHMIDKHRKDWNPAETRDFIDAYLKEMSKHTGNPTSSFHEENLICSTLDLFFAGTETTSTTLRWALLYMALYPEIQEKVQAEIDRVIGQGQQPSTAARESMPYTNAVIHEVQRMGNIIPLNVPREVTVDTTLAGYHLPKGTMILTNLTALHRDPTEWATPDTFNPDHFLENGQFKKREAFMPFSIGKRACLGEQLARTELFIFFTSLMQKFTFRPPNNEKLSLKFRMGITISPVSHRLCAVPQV

recombinant CYP4F3B = target: T2, recombinant CYP4F3B (Homo sapiens, UniProt Q08477); assay: Chemical inhibition of M1 formation by recombinant CYP4F3B; type: biochemical
T2 sequence (Q08477 1-520 isoform Q08477-2): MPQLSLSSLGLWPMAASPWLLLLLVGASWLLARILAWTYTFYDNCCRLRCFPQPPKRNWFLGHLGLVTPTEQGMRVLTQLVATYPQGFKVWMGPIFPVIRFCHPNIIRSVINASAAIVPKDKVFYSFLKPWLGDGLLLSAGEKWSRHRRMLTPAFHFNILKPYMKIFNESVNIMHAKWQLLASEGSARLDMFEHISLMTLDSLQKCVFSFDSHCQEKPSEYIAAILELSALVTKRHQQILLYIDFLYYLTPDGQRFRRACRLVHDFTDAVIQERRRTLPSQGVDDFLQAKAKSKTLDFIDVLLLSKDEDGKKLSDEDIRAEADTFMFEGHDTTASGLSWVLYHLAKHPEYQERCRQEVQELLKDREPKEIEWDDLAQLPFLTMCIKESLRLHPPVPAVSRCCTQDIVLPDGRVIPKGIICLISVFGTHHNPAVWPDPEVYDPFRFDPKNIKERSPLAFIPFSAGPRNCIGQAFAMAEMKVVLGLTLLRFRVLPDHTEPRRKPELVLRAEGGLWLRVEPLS

recombinant CYP4F2 = target: T3, recombinant CYP4F2 (Homo sapiens, UniProt P78329); assay: Chemical inhibition of M1 formation by recombinant CYP4F2; type: biochemical
T3 sequence (P78329 5-520): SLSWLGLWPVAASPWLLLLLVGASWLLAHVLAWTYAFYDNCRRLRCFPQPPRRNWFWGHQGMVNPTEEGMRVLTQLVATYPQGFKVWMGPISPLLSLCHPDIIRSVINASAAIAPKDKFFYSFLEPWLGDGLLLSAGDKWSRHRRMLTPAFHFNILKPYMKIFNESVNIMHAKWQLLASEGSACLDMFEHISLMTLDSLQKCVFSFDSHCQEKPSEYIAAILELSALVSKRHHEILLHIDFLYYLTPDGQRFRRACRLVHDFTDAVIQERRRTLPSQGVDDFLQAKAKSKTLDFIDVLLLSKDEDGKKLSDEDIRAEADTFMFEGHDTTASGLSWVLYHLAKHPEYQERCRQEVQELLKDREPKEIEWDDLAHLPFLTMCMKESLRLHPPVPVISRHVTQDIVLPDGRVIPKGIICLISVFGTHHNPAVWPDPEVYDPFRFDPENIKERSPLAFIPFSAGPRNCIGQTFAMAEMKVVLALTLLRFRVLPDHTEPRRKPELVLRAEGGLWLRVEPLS

[2] = tested on: M1 formation by human liver microsomes; assay: Chemical inhibition of M1 formation by HLMs; type: biochemical
[3] = Incubation of DB289 with pooled human liver microsomes; type: in vitro ADME; settings: 15 μM DB289, 0.2 mg/ml HLMs, 0-120 min
Summary of the method: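 Pooled liver microsomes (50 donors, mixed gender) at 0.2 mg/ml with 15 μM substrate in a 1 ml mix, equilibrated 5 min at 37°C, then started with NADPH. Aliquots taken at 0, 5, 15, 30 and 120 min into ice-cold acetonitrile. LC/UV at 359 nm against an external 0.1–15 μM calibration; metabolites identified by retention time versus synthetic standards. Single determination; controls lacked NADPH, protein or substrate.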

[4] = HLMs, ref Zimmerlin and Patten (2000), cited from earlier work
CYP2J2 [5] = settings: ref Hashizume et al. (2002); cited from earlier work
[6] = 0.2 μM and 1 μM, 10 pmol/ml P450, 3 μM DB289
[7] = read-out: inhibition of M1 formation
[8] = 100 μM inhibitor, 10 pmol/ml P450, 3 μM DB289

Structure (SMILES): C#CCCCCCCCCCCCCCCCC(=O)O [17-ODYA, 17-Octadecynoic acid]
activation of M1 formation at low concentrations (CYP2J2 [1]; [6]): activation was not observed | activation of M1 formation at low concentrations (recombinant CYP4F3B; [6]): appeared to activate | activation of M1 formation at low concentrations (recombinant CYP4F2; [6]): activation was not observed | inhibition of M1 formation ([2]; 1 μM inhibitor, 15 min preincubation, 0.2 mg/ml HLM, 3 μM DB289): 39% | inhibition of M1 formation ([2]; 10 μM inhibitor, 15 min preincubation, 0.2 mg/ml HLM, 3 μM DB289): 84%

Structure (SMILES): Nn1nnc2ccccc21 [ABT, 1-aminobenzotriazole]
inhibition of M1 formation relative to control ([2]; 100 μM inhibitor, 15 min preincubation, 0.2 mg/ml HLM, 3 μM DB289, 5 min): 86%

Structure (SMILES): CCCCCCCCc1ccc(CCC(N)(CO)CO)cc1 [FTY720, 2-amino-2-[2-(4-octylphenyl)ethyl]-1,3-propanediol]
Vmax of ω-hydroxylation [4]: 1850 pmol/min/mg protein | Km ([4]; read-out: apparent Km of ω-hydroxylation): 180 µM

Structure (SMILES): CC(C)(C)c1ccc(C(=O)CCCN2CCC(OC(c3ccccc3)c3ccccc3)CC2)cc1 [ebastine]
Km (CYP2J2 [5]): 1.3 µM

Structure (SMILES): CO[C@H]1C[C@H](O[C@H]2[C@H](C)[C@@H](O[C@@H]3O[C@H](C)C[C@H](N(C)C)[C@H]3OC(C)=O)[C@@H](C)C[C@@]3(CO3)C(=O)[C@H](C)[C@@H](OC(C)=O)[C@@H](C)[C@@H](C)OC(=O)[C@@H]2C)O[C@@H](C)[C@@H]1OC(C)=O [troleandomycin]
inhibition of M1 formation ([2]; 50 or 100 μM inhibitor, 0.2 mg/ml HLM, 3 μM DB289): did not inhibit

Structure (SMILES): O=c1cc(-c2ccccc2)oc2c1ccc1ccccc12 [α-naphthoflavone]
inhibition of M1 formation ([2]; 1 μM inhibitor, 0.2 mg/ml HLM, 3 μM DB289, 5 min): negligible inhibition

Second part, led by results:

concentration of metabolite formed from DB289 [3]: below the lower level of quantification
Structure (SMILES): N=C(N)c1ccc(-c2ccc(-c3ccc(C(=N)N)cc3)o2)cc1 [DB75, 2,5-bis(4-amidinophenyl) furan]

inhibition at 0.02 µM (recombinant CYP4F3B; [7]): 79% | inhibition at 0.02 µM (recombinant CYP4F2; [7]): 82%
Structure (SMILES): CCCCc1ccc(N=CNO)c(C)c1 [HET0016, N-hydroxy-N′-(4-n-butyl-2-methylphenyl)formamidine]
inhibition of M1 formation ([2]; 0.1 μM inhibitor, 0.2 mg/ml HLM, 3 μM DB289): 78% | inhibition of M1 formation ([2]; 0.5 μM inhibitor, 0.2 mg/ml HLM, 3 μM DB289): 95%

inhibition of M1 formation (recombinant CYP4F3B; [8]): potently inhibited | inhibition of M1 formation (recombinant CYP4F2; [8]): potently inhibited
Structure (SMILES): CCCCC/C=C\C/C=C\C/C=C\C/C=C\CCCC(=O)O [arachidonic acid]
inhibition of M1 formation ([2]; 500 μM inhibitor, 0.2 mg/ml HLM, 3 μM DB289): 60% | inhibition of M1 formation ([2]; inhibitor up to 100 μM, 0.2 mg/ml HLM, 3 μM DB289): no effect

inhibition at 5 min, 3 μM (CYP2J2 [1]; human, recombinant CYP2J2, pH 7.4, probe DB289 (3 μM), conversion to M1): 93% | inhibition of M1 formation (recombinant CYP4F3B; 3 μM inhibitor, 10 pmol/ml P450, 3 μM DB289, 15 min): no effect | inhibition at 3 µM (recombinant CYP4F2; [7]): 87%
Structure (SMILES): CC(=O)N1CCN(c2ccc(OCC3COC(Cn4ccnc4)(c4ccc(Cl)cc4Cl)O3)cc2)CC1 (stereo not shown) [ketoconazole]
inhibition of M1 formation ([2]; 3 μM inhibitor, 0.2 mg/ml HLM, 3 μM DB289, 5 min, Fig. 4): 61% | inhibition of M1 formation ([2]; 3 μM inhibitor, 0.2 mg/ml pooled HLMs (different lot), 3 μM DB289, 5 min, Fig. 8): ~43%
